In BindingDB's records for doi:10.1016/j.ejmech.2009.05.023 (Sun Yat-Sen University, 2009):

target: T1, Polyphenol oxidase 2 (Agaricus bisporus, UniProt O42713); experiment: Inhibition of mushroom tyrosinase
T1 sequence (O42713 whole entry): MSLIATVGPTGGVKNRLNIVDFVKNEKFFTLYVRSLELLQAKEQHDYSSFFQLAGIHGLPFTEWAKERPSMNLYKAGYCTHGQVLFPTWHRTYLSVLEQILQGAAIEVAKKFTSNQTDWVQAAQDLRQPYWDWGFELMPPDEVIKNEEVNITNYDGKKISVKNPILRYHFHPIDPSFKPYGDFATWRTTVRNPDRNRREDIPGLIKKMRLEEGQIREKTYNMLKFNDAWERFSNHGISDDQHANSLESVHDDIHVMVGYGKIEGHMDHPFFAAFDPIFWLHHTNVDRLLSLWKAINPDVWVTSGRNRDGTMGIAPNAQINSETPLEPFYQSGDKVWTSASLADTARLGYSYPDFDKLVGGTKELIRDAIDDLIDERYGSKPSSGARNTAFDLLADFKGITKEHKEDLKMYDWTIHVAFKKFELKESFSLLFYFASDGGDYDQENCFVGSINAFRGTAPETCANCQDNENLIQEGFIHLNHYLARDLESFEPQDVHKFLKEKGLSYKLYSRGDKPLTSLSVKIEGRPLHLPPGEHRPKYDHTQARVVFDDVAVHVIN
Procedure, shortened: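 Mushroom tyrosinase diphenolase assay: 1 mL reaction with 0.5 mM L-DOPA in 50 mM sodium phosphate buffer, pH 6.8, enzyme final 0.5 mg/mL, 25 °C. Compounds dissolved in DMSO (2.0% final); DMSO-only controls run. Dopachrome formation followed at 475 nm for 1 min. IC50 interpolated from dose–response curves; means of three experiments.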

| SMILES | IC50 [µM] |
| --- | --- |
| COCCOCCOc1ccc(Cc2c(O)[nH]c(=O)[nH]c2=O)cc1 [5-(4-(2-(2-Methoxyethoxy)ethoxy)benzyl)pyrimidine-2,4,6(1H,3H,5H)trione] | > 200 |
| CCCCOCCOc1ccc(Cc2c(O)[nH]c(=O)[nH]c2=O)cc1 [5-(4-(2-Butoxyethoxy)benzyl)pyrimidine-2,4,6(1H,3H,5H)-trione] | > 200 |
| O=c1[nH]c(O)c(Cc2ccc(OCCO)cc2)c(=O)[nH]1 [5-(4-(2-Hydroxyethoxy)benzyl)pyrimidine-2,4,6(1H,3H,5H)-trione] | > 200 |
| COCCOc1ccc(Cc2c(O)[nH]c(=O)[nH]c2=O)cc1 [5-(4-(2-Methoxyethoxy)benzyl)pyrimidine-2,4,6(1H,3H,5H)-trione] | > 200 |
| COCCCCOc1ccc(Cc2c(O)[nH]c(=S)[nH]c2=O)cc1 [5-(4-(4-Methoxybutoxy)benzyl)-2-thioxodihydropyrimidine-4,6(1H,5H)-dione] | > 200 |
| O=c1[nH]c(O)c(Cc2ccc(O)cc2)c(=O)[nH]1 [5-(4-Hydroxybenzyl)pyrimidine-2,4,6(1H,3H,5H)-trione] | > 200 |
| O=c1cc(O)[nH]c(=O)[nH]1 [Barbituric acid] | > 200 |
| Oc1cc(O)nc(S)n1 [Thiobarbituric] | > 200 |
